According to ChEMBL document CHEMBL3046382, “Synthesis and insecticidal activities and SAR studies of novel benzoheterocyclic diacylhydrazine derivatives” (2009):

Key:
Assay type in all cases: functional
Culicidae [1] = assay: Toxicity against fourth-instar larvae of Culex pipiens pallens assessed as mortality at 0.5 mg/kg measured after 7 to 10 days
Summary of the method: (§1)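 For each concentration, 1 mL of dilution was added to 99 mL water and 20 fourth-instar larvae introduced. Percentage mortality assessed 7–10 days after treatment.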

Culicidae [2] = assay: Toxicity against fourth-instar larvae of Culex pipiens pallens assessed as mortality at 1 mg/kg measured after 7 to 10 days; summary of the method: as §1
Culicidae [3] = assay: Toxicity against fourth-instar larvae of Culex pipiens pallens assessed as mortality at 2 mg/kg measured after 7 to 10 days; summary of the method: as §1
Mythimna separata [4] = assay: Stomach toxicity in fourth-instar Mythimna separata (Oriental armyworm) larvae in compound treated corn leaves assessed as mortality at 5 mg/kg measured after 4 days; details: 96 h
Mythimna separata [5] = assay: Stomach toxicity in fourth-instar Mythimna separata (Oriental armyworm) larvae in compound treated corn leaves assessed as mortality at 10 mg/kg measured after 4 days; details: 96 h
Mythimna separata [6] = assay: Stomach toxicity in fourth-instar Mythimna separata (Oriental armyworm) larvae in compound treated corn leaves assessed as mortality at 25 mg/kg measured after 4 days; details: 96 h
Mythimna separata [7] = assay: Stomach toxicity in fourth-instar Mythimna separata (Oriental armyworm) larvae in compound treated corn leaves assessed as mortality at 50 mg/kg measured after 4 days; details: 96 h
Mythimna separata [8] = assay: Stomach toxicity in fourth-instar Mythimna separata (Oriental armyworm) larvae in compound treated corn leaves assessed as mortality at 100 mg/kg measured after 4 days; details: 96 h
Mythimna separata [9] = assay: Stomach toxicity in fourth-instar Mythimna separata(Oriental armyworm) larvae in compound treated corn leaves assessed as mortality at 200 mg/kg measured after 4 days; details: 96 h
Mythimna separata [10] = assay: Stomach toxicity in fourth-instar Mythimna separata (Oriental armyworm) larvae in compound treated corn leaves assessed as mortality at 2.5 mg/kg measured after 4 days; details: 96 h

| SMILES | mortality at 0.5 mg/kg (Culicidae [1]) [%] | mortality at 1 mg/kg (Culicidae [2]) [%] | mortality at 2 mg/kg (Culicidae [3]) [%] | mortality at 5 mg/kg (Mythimna separata [4]) [%] | mortality at 10 mg/kg (Mythimna separata [5]) [%] | mortality at 25 mg/kg (Mythimna separata [6]) [%] | mortality at 50 mg/kg (Mythimna separata [7]) [%] | mortality at 100 mg/kg (Mythimna separata [8]) [%] | mortality at 200 mg/kg (Mythimna separata [9]) [%] | mortality at 2.5 mg/kg (Mythimna separata [10]) [%] |
| --- | --- | --- | --- | --- | --- | --- | --- | --- | --- | --- |
| Cc1c(C(=O)NN(C(=O)c2cccc(Cl)c2)C(C)(C)C)ccc2c1CC(C)O2 (stereo not given) | 10 | 20 | 60 | 0 | 10 | 30 | 80 | 100 | 100 | – |
| Cc1c(C(=O)NN(C(=O)c2cc(Cl)cc(Cl)c2)C(C)(C)C)ccc2c1CC(C)(C)O2 | 10 | 20 | 30 | – | – | – | – | 0 | 60 | – |
| Cc1c(C(=O)NN(C(=O)c2cc(Cl)cc(Cl)c2)C(C)(C)C)ccc2c1CC(C)O2 (stereo not given) | 0 | 50 | 80 | 10 | 90 | 90 | 100 | 100 | 100 | 0 |
| COc1ccccc1C(=O)N(NC(=O)c1ccc2c(c1C)CC(C)(C)O2)C(C)(C)C | 0 | 10 | 20 | – | – | – | – | 0 | 0 | – |
| Cc1cccc(C(=O)N(NC(=O)c2ccc3c(c2C)CC(C)O3)C(C)(C)C)c1 (stereo not given) | – | 0 | 0 | 15 | 100 | 100 | 100 | 100 | 100 | 0 |
| Cc1c(C(=O)NN(C(=O)c2cccc([N+](=O)[O-])c2)C(C)(C)C)ccc2c1CC(C)O2 (stereo not given) | 0 | 10 | 20 | – | – | – | – | 0 | 20 | – |
| Cc1c(C(=O)NN(C(=O)c2cc([N+](=O)[O-])cc([N+](=O)[O-])c2)C(C)(C)C)ccc2c1CC(C)O2 (stereo not given) | 10 | 20 | 30 | – | – | – | – | 0 | 20 | – |
| Cc1c(C(=O)NN(C(=O)c2ccccc2)C(C)(C)C)ccc2c1CC(C)O2 (stereo not given) | – | 0 | 0 | – | 0 | 80 | 90 | 100 | 100 | – |
| Cc1c(C(=O)NN(C(=O)c2ccccc2[N+](=O)[O-])C(C)(C)C)ccc2c1CC(C)(C)O2 | 10 | 20 | 40 | – | – | – | – | 0 | 50 | – |
| Cc1c(C(=O)NN(C(=O)c2cccc(Cl)c2)C(C)(C)C)ccc2c1CC(C)(C)O2 | – | 0 | 10 | – | – | – | 0 | 10 | 80 | – |
| Cc1c(C(=O)NN(C(=O)c2ccc(Cl)cc2Cl)C(C)(C)C)ccc2c1CC(C)(C)O2 | – | 0 | 50 | – | – | – | 0 | 10 | 90 | – |
| Cc1c(C(=O)NN(C(=O)c2ccccc2)C(C)(C)C)ccc2c1CC(C)(C)O2 | 10 | 30 | 50 | – | – | – | 0 | 10 | 40 | – |
| Cc1c(C(=O)NN(C(=O)c2ccc([N+](=O)[O-])cc2)C(C)(C)C)ccc2c1CC(C)(C)O2 | – | 0 | 20 | – | – | – | – | 0 | 10 | – |
| Cc1c(C(=O)NN(C(=O)c2cccc([N+](=O)[O-])c2)C(C)(C)C)ccc2c1CC(C)(C)O2 | 10 | 20 | 30 | – | – | – | – | 0 | 10 | – |
| Cc1cc(C)cc(C(=O)N(NC(=O)c2ccc3c(c2C)CC(C)(C)O3)C(C)(C)C)c1 | – | 0 | 70 | – | 0 | 20 | 90 | 100 | 100 | – |
| Cc1c(C(=O)NN(C(=O)c2ccc([N+](=O)[O-])cc2)C(C)(C)C)ccc2c1CC(C)O2 (stereo not given) | – | 0 | 40 | – | – | – | – | 0 | 60 | – |
| Cc1c(C(=O)NN(C(=O)c2cc([N+](=O)[O-])cc([N+](=O)[O-])c2)C(C)(C)C)ccc2c1CC(C)(C)O2 | 10 | 20 | 30 | – | – | – | – | 0 | 40 | – |
| Cc1c(C(=O)NN(C(=O)c2ccc(Cl)cc2)C(C)(C)C)ccc2c1CC(C)O2 (stereo not given) | – | 0 | 0 | – | 0 | 90 | 100 | 100 | 100 | – |
| COc1ccc(C(=O)N(NC(=O)c2ccc3c(c2C)CC(C)(C)O3)C(C)(C)C)cc1 | – | 0 | 10 | – | – | – | – | 0 | 60 | – |
| Cc1c(C(=O)NN(C(=O)c2ccccc2[N+](=O)[O-])C(C)(C)C)ccc2c1CC(C)O2 (stereo not given) | 0 | 20 | 30 | – | 0 | 20 | 60 | 100 | 100 | – |
| Cc1cccc(C(=O)N(NC(=O)c2ccc3c(c2C)CC(C)(C)O3)C(C)(C)C)c1 | 10 | 10 | 50 | – | – | 0 | 30 | 90 | 100 | – |
| Cc1c(C(=O)NN(C(=O)c2ccc(Cl)cc2)C(C)(C)C)ccc2c1CC(C)(C)O2 | 0 | 10 | 60 | – | – | – | 0 | 10 | 90 | – |
| COc1cccc(C(=O)N(NC(=O)c2ccc3c(c2C)CC(C)(C)O3)C(C)(C)C)c1 | 10 | 30 | 40 | – | – | 0 | 20 | 30 | 100 | – |
| Cc1c(C(=O)NN(C(=O)c2ccccc2Cl)C(C)(C)C)ccc2c1CC(C)O2 (stereo not given) | 10 | 20 | 30 | – | 0 | 40 | 100 | 100 | 100 | – |
| Cc1c(C(=O)NN(C(=O)c2ccc(Cl)cc2Cl)C(C)(C)C)ccc2c1CC(C)O2 (stereo not given) | – | 0 | 0 | – | 0 | 90 | 100 | 100 | 100 | – |
| Cc1c(C(=O)NN(C(=O)c2ccccc2Cl)C(C)(C)C)ccc2c1CC(C)(C)O2 | 0 | 20 | 70 | – | – | – | – | 0 | 60 | – |
